Peptide text beside a SMILES is read from it.
What was measured:
Assay type in all cases: functional
[1] = test system: Staphylococcus aureus; assay: Synergistic antibacterial activity against methicillin resistant Staphylococcus aureus ATCC BAA-1556 fractional inhibitory concentration incubated for 24 hrs in presence of vancomycin by checkerboard assay
Method in brief: (§1)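 Checkerboard assay. Inoculum from an LB overnight culture at 0.5 McFarland, diluted 1/150 in MH media. […] Incubated 37 °C for 24 h. FICI = MIC combination/MIC alone summed over both agents. Triplicate.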

[2] = test system: Staphylococcus aureus; assay: Synergistic antibacterial activity against methicillin resistant Staphylococcus aureus ATCC BAA-1556 fractional inhibitory concentration index incubated for 24 hrs in presence of Ciprofloxacin by checkerboard assay; method in brief: as §1
[3] = test system: Pseudomonas aeruginosa; assay: Synergistic antibacterial activity against Pseudomonas aeruginosa ATCC […] fractional inhibitory concentration incubated for 24 hrs in presence of kanamycin by checkerboard assay; method in brief: as §1
[4] = test system: Pseudomonas aeruginosa; assay: Synergistic antibacterial activity against Pseudomonas aeruginosa ATCC […] fractional inhibitory concentration index incubated for 24 hrs in presence of meropenem by checkerboard assay
[5] = test system: Pseudomonas aeruginosa; assay: Synergistic antibacterial activity against Pseudomonas aeruginosa ATCC […] incubated for 24 hrs in presence of Ciprofloxacin by checkerboard assay
[6] = test system: Pseudomonas aeruginosa; assay: Synergistic antibacterial activity against Pseudomonas aeruginosa ATCC […] fractional inhibitory concentration index incubated for 24 hrs in presence of daptomycin by checkerboard assay
[7] = test system: Klebsiella pneumoniae; assay: Synergistic antibacterial activity against Klebsiella pneumoniae ATCC BAA-1705 fractional inhibitory concentration incubated for 24 hrs in presence of polymyxin B by checkerboard assay
Method in brief: (§2)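 Checkerboard assay in MH broth. Inoculum from an LB overnight culture set to 0.5 McFarland and diluted 1/150. […] Each agent was also titrated alone. Incubation 24 h at 37 °C. FIC = combination MIC/individual MIC; FICI = sum of the FICs. Triplicate.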

[8] = test system: Escherichia coli; assay: Synergistic antibacterial activity against Escherichia coli ATCC 25922 fractional inhibitory concentration incubated for 24 hrs in presence of vancomycin by checkerboard assay; method in brief: as §2
[9] = test system: Staphylococcus aureus; assay: Synergistic antibacterial activity against methicillin resistant Staphylococcus aureus ATCC BAA-1556 fractional inhibitory concentration index incubated for 24 hrs in presence of vancomycin by checkerboard assay; method in brief: as §1
[10] = test system: Klebsiella pneumoniae; assay: Synergistic antibacterial activity against Klebsiella pneumoniae ATCC BAA-1705 fractional inhibitory concentration incubated for 24 hrs in presence of levofloxacin by checkerboard assay; method in brief: as §2
[11] = test system: Klebsiella pneumoniae; assay: Synergistic antibacterial activity against Klebsiella pneumoniae ATCC BAA-1705 fractional inhibitory concentration index incubated for 24 hrs in presence of Ciprofloxacin by checkerboard assay; method in brief: as §2
[12] = test system: Escherichia coli; assay: Synergistic antibacterial activity against Escherichia coli ATCC 25922 fractional inhibitory concentration index incubated for 24 hrs in presence of vancomycin by checkerboard assay; method in brief: as §1
[13] = test system: Klebsiella pneumoniae; assay: Synergistic antibacterial activity against Klebsiella pneumoniae ATCC BAA-1705 fractional inhibitory concentration index incubated for 24 hrs in presence of vancomycin by checkerboard assay; method in brief: as §1
[14] = test system: Escherichia coli; assay: Synergistic antibacterial activity against Escherichia coli ATCC 25922 assessed as fractional inhibitory concentration index incubated for 24 hrs in presence of tetracycline by checkerboard assay; method in brief: as §2
[15] = test system: Pseudomonas aeruginosa; assay: Synergistic antibacterial activity against Pseudomonas aeruginosa ATCC […] fractional inhibitory concentration index incubated for 24 hrs in presence of metronidazole by checkerboard assay
[16] = test system: Pseudomonas aeruginosa; assay: Synergistic antibacterial activity against Pseudomonas aeruginosa ATCC […] assessed as fractional inhibitory concentration index incubated for 24 hrs in presence of clindamycin by checkerboard assay; method in brief: as §1
[17] = test system: Klebsiella pneumoniae; assay: Synergistic antibacterial activity against Klebsiella pneumoniae ATCC BAA-1705 fractional inhibitory concentration index incubated for 24 hrs in presence of clindamycin by checkerboard assay; method in brief: as §2
[18] = test system: Pseudomonas aeruginosa; assay: Synergistic antibacterial activity against Pseudomonas aeruginosa ATCC […] fractional inhibitory concentration incubated for 24 hrs in presence of vancomycin by checkerboard assay
[19] = test system: Klebsiella pneumoniae; assay: Synergistic antibacterial activity against Klebsiella pneumoniae ATCC BAA-1705 assessed as fractional inhibitory concentration incubated for 24 hrs in presence of tetracycline by checkerboard assay; method in brief: as §2
[20] = test system: Klebsiella pneumoniae; assay: Synergistic antibacterial activity against Klebsiella pneumoniae ATCC BAA-1705 fractional inhibitory concentration index incubated for 24 hrs in presence of polymyxin B by checkerboard assay
[21] = test system: Pseudomonas aeruginosa; assay: Synergistic antibacterial activity against Pseudomonas aeruginosa ATCC […] assessed as fractional inhibitory concentration incubated for 24 hrs in presence of clindamycin by checkerboard assay
[22] = test system: Pseudomonas aeruginosa; assay: Synergistic antibacterial activity against Pseudomonas aeruginosa ATCC […] fractional inhibitory concentration incubated for 24 hrs in presence of levofloxacin by checkerboard assay
[23] = test system: Pseudomonas aeruginosa; assay: Synergistic antibacterial activity against Pseudomonas aeruginosa ATCC […] fractional inhibitory concentration index incubated for 24 hrs in presence of Ciprofloxacin by checkerboard assay
[24] = test system: Pseudomonas aeruginosa; assay: Synergistic antibacterial activity against Pseudomonas aeruginosa ATCC […] assessed as fractional inhibitory concentration incubated for 24 hrs in presence of tetracycline by checkerboard assay
[25] = test system: Klebsiella pneumoniae; assay: Synergistic antibacterial activity against Klebsiella pneumoniae ATCC BAA-1705 incubated for 24 hrs in presence of polymyxin B by checkerboard assay
[26] = test system: Pseudomonas aeruginosa; assay: Synergistic antibacterial activity against Pseudomonas aeruginosa ATCC […] fractional inhibitory concentration index incubated for 24 hrs in presence of vancomycin by checkerboard assay
[27] = test system: Escherichia coli; assay: Synergistic antibacterial activity against Escherichia coli ATCC 25922 incubated for 24 hrs in presence of polymyxin B by checkerboard assay; method in brief: as §2
[28] = test system: Staphylococcus aureus; assay: Synergistic antibacterial activity against methicillin resistant Staphylococcus aureus ATCC BAA-1556 fractional inhibitory concentration incubated for 24 hrs in presence of metronidazole by checkerboard assay; method in brief: as §1
[29] = test system: Pseudomonas aeruginosa; assay: Synergistic antibacterial activity against Pseudomonas aeruginosa ATCC […] assessed as fractional inhibitory concentration index incubated for 24 hrs in presence of tetracycline by checkerboard assay
[30] = test system: Staphylococcus aureus; assay: Synergistic antibacterial activity against methicillin resistant Staphylococcus aureus ATCC BAA-1556 incubated for 24 hrs in presence of tetracycline by checkerboard assay; method in brief: as §1
[31] = test system: Staphylococcus aureus; assay: Synergistic antibacterial activity against methicillin resistant Staphylococcus aureus ATCC BAA-1556 incubated for 24 hrs in presence of tobramycin by checkerboard assay; method in brief: as §1
[32] = test system: Klebsiella pneumoniae; assay: Synergistic antibacterial activity against Klebsiella pneumoniae ATCC BAA-1705 assessed as fractional inhibitory concentration incubated for 24 hrs in presence of tobramycin by checkerboard assay; method in brief: as §2
[33] = test system: Klebsiella pneumoniae; assay: Synergistic antibacterial activity against Klebsiella pneumoniae ATCC BAA-1705 assessed as fractional inhibitory concentration index incubated for 24 hrs in presence of tetracycline by checkerboard assay; method in brief: as §2
[34] = test system: Escherichia coli; assay: Bactericidal activity against Escherichia coli assessed as reduction in bacterial cells at 4 times MIC after 2 hrs by time kill assay; parameters: scale not given: the % may be the effect or the level left
Method in brief: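 Samples taken at time points from 0 to 24 h, serially diluted and plated on MH agar. CFU counted after 24 h at 37 °C. Untreated culture served as control. Two independent experiments in triplicate.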

[35] = test system: Pseudomonas aeruginosa; assay: Synergistic antibacterial activity against Pseudomonas aeruginosa ATCC […] incubated for 24 hrs in presence of tobramycin by checkerboard assay
[36] = test system: Staphylococcus aureus; assay: Synergistic antibacterial activity against methicillin resistant Staphylococcus aureus ATCC BAA-1556 fractional inhibitory concentration index incubated for 24 hrs in presence of levofloxacin by checkerboard assay; method in brief: as §1

| Structure (SMILES) | FIC [1] | fractional inhibitory concentration index (FICI) [2] | FIC [3] | fractional inhibitory concentration index (FICI) [4] | MIC [5] [µg/mL] | fractional inhibitory concentration index (FICI) [6] | FIC [7] | FIC [8] | fractional inhibitory concentration index (FICI) [9] | FIC [10] | fractional inhibitory concentration index (FICI) [11] | fractional inhibitory concentration index (FICI) [12] | fractional inhibitory concentration index (FICI) [13] | fractional inhibitory concentration index (FICI) [14] | fractional inhibitory concentration index (FICI) [15] | fractional inhibitory concentration index (FICI) [16] | fractional inhibitory concentration index (FICI) [17] | FIC [18] | FIC [19] | fractional inhibitory concentration index (FICI) [20] | further results |
| --- | --- | --- | --- | --- | --- | --- | --- | --- | --- | --- | --- | --- | --- | --- | --- | --- | --- | --- | --- | --- | --- |
| N=C(N)NCCC[C@@H]1NC(=O)[C@H](CCCNC(=N)N)NC(=O)[C@H](CCCNC(=N)N)NC(=O)[C@H](CCCNC(=N)N)NC(=O)[C@H](Cc2c[nH]c3ccccc23)NC(=O)[C@H](Cc2c[nH]c3ccccc23)NC(=O)[C@H](Cc2c[nH]c3ccccc23)NC(=O)[C@H](Cc2c[nH]c3ccccc23)NC(=O)[C@H](CCCNC(=N)N)NC(=O)[C@H](CCCNC(=N)N)NC1=O (cyclo(RRRRRRWWWW)) | 0.25 | 0.75 | 0.0156 | 0.5 | 0.125 | 0.516 | 0.031 | 0.063 | 0.5 | 0.125 | 0.313 | 0.563 | 0.313 | 0.313 | 0.375 | 0.516 | 0.266 | 0.0313 | 0.125 | 0.281 | FIC [21]: 0.016; FIC [22]: 0.125; fractional inhibitory concentration index (FICI) [23]: 0.5; FIC [24]: 0.25; MIC [25]: 0.031 µg/mL; fractional inhibitory concentration index (FICI) [26]: 0.531; MIC [27]: 0.125 µg/mL; FIC [28]: 0.063; fractional inhibitory concentration index (FICI) [29]: 0.5; MIC [30]: 0.0625 µg/mL; MIC [31]: 0.0625 µg/mL; FIC [32]: 0.25; fractional inhibitory concentration index (FICI) [33]: 0.375 |
| N=C(N)NCCC[C@@H]1NC(=O)[C@H](CCCNC(=N)N)NC(=O)[C@H](CCCNC(=N)N)NC(=O)[C@H](Cc2c[nH]c3ccccc23)NC(=O)[C@H](Cc2c[nH]c3ccccc23)NC(=O)[C@H](Cc2c[nH]c3ccccc23)NC(=O)[C@H](Cc2c[nH]c3ccccc23)NC(=O)[C@H](CCCNC(=N)N)NC(=O)[C@H](CCCNC(=N)N)NC1=O | 0.5 | 0.625 | 0.0313 | 0.375 | 0.125 | 0.313 | 0.125 | 0.0313 | 0.75 | 0.125 | 0.313 | 0.531 | 0.563 | 0.375 | 0.5 | 0.266 | 0.254 | 0.063 | 0.125 | 0.375 | Activity [34]: 100%; MIC [35]: 0.125 µg/mL; FIC [21]: 0.016; FIC [22]: 0.125; fractional inhibitory concentration index (FICI) [36]: 0.5; fractional inhibitory concentration index (FICI) [23]: 0.5; FIC [24]: 0.125; MIC [25]: 0.125 µg/mL; fractional inhibitory concentration index (FICI) [26]: 0.313; MIC [27]: 0.25 µg/mL; FIC [28]: 0.063; fractional inhibitory concentration index (FICI) [29]: 0.375; MIC [30]: 0.0625 µg/mL; MIC [31]: 0.125 µg/mL; FIC [32]: 0.125; fractional inhibitory concentration index (FICI) [33]: 0.375 |

From ChEMBL document CHEMBL5236607, “Membrane-Active Cyclic Amphiphilic Peptides: Broad-Spectrum Antibacterial Activity Alone and in Combination with Antibiotics” (J Med Chem, 2022)
